Experimental data as given in ChEMBL document CHEMBL3244396, “Synthesis and antileukemic activity of 5-substituted 2,3-dihydro-6,7-bis(hydroxymethyl)-1H-pyrrolizine diesters” (J Med Chem, 1977).

Columns and labels:
[1] = Cytotoxicity against human 9KB cells treated as ethanol solution; format: functional; settings: read-out: ED50 (the source's name)
Method in brief: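 Compound applied as an ethanol solution; activity read out as ED50 under the general screening protocol.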

L1210 [2] = test: Antileukemic activity against mouse L1210 cells allografted in female BDF1 mouse assessed as change in body weight at 12.5 mg/kg, ip administered daily for 9 days as Klucel suspension starting 24 hrs after tumor inoculation; format: functional; settings: route intraperitoneal
Method in brief: (§1)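 Ascitic fluid carrying L1210 cells was inoculated ip. Compound was given ip as a Klucel (hydroxypropylcellulose) suspension in nine daily doses, starting 24 h after inoculation. Body-weight difference (treated minus control) was recorded on day 5. Survival was scored as %T/C of mean survival time.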

L1210 [3] = test: Antileukemic activity against mouse L1210 cells allografted in female BDF1 mouse assessed as change in body weight at 25 mg/kg, ip administered daily for 9 days as Klucel suspension starting 24 hrs after tumor inoculation; format: functional; settings: route intraperitoneal; method in brief: as §1
L1210 [4] = test: Antileukemic activity against mouse L1210 cells allografted in female BDF1 mouse assessed as change in body weight at 50 mg/kg, ip administered daily for 9 days as Klucel suspension starting 24 hrs after tumor inoculation; format: functional; settings: route intraperitoneal; method in brief: as §1
L1210 [5] = test: Antileukemic activity against mouse L1210 cells allografted in female BDF1 mouse assessed as change in body weight at 100 mg/kg, ip administered daily for 9 days as Klucel suspension starting 24 hrs after tumor inoculation; format: functional; settings: route intraperitoneal; method in brief: as §1
L1210 [6] = test: Antileukemic activity against mouse L1210 cells allografted in female BDF1 mouse assessed as change in body weight at 200 mg/kg, ip administered daily for 9 days as Klucel suspension starting 24 hrs after tumor inoculation; format: functional; settings: route intraperitoneal; method in brief: as §1
L1210 [7] = test: Antileukemic activity against mouse L1210 cells allografted in female BDF1 mouse assessed as host mean survival time at 200 mg/kg, ip administered daily for 9 days as Klucel suspension starting 24 hrs after tumor inoculation relative to control; format: functional; settings: route intraperitoneal
Method in brief: (§2)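 L1210 leukemia given as an ascitic fluid cell inoculum, ip, to mice of the strain and sex in each line. Test material was given ip for nine daily doses starting 24 h after inoculation, in a Klucel (hydroxypropylcellulose) suspension. Read-out is mean survival time as %T/C versus controls, with >125 taken as significant.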

L1210 [8] = test: Antileukemic activity against mouse L1210 cells allografted in female BDF1 mouse assessed as host mean survival time at 100 mg/kg, ip administered daily for 9 days as Klucel suspension starting 24 hrs after tumor inoculation relative to control; format: functional; settings: route intraperitoneal; method in brief: as §2
L1210 [9] = test: Antileukemic activity against mouse L1210 cells allografted in female BDF1 mouse assessed as host mean survival time at 50 mg/kg, ip administered daily for 9 days as Klucel suspension starting 24 hrs after tumor inoculation relative to control; format: functional; settings: route intraperitoneal; method in brief: as §2
L1210 [10] = test: Antileukemic activity against mouse L1210 cells allografted in female BDF1 mouse assessed as host mean survival time at 25 mg/kg, ip administered daily for 9 days as Klucel suspension starting 24 hrs after tumor inoculation relative to control; format: functional; settings: route intraperitoneal; method in brief: as §2
L1210 [11] = test: Antileukemic activity against mouse L1210 cells allografted in female BDF1 mouse assessed as host mean survival time at 12.5 mg/kg, ip administered daily for 9 days as Klucel suspension starting 24 hrs after tumor inoculation relative to control; format: functional; settings: route intraperitoneal; method in brief: as §2
Mus musculus [12] = test: Toxicity in female BDF1 mouse allografted with mouse L1210 cells assessed as animal survival at 100 mg/kg, ip administered daily for 9 days as Klucel suspension starting 24 hrs after tumor inoculation measured on fifth day; format: organism-based; set-up: dose 100 mg/kg, route intraperitoneal; settings: in vivo
Method in brief: (§3)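 Female BDF1 mice bearing ip ascitic L1210 inoculum got nine daily ip doses in a Klucel suspension, starting 24 h after tumor inoculation. Toxicity was scored as toxicity-day survivors out of the group, recorded on the fifth day. Animal weight difference (T − C) was also tabulated.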

Mus musculus [13] = test: Toxicity in female BDF1 mouse allografted with mouse L1210 cells assessed as animal survival at 50 mg/kg, ip administered daily for 9 days as Klucel suspension starting 24 hrs after tumor inoculation measured on fifth day; format: organism-based; set-up: dose 50 mg/kg, route intraperitoneal; settings: in vivo
Method in brief: (§4)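 L1210 leukemia passaged as ascitic fluid and inoculated ip. Test agent given ip as a Klucel (hydroxypropylcellulose) suspension, nine daily doses starting 24 h after tumor inoculation. Acute toxicity read as toxicity-day survivors per group (out of 6), recorded on day 5. Animal weight difference T − C was also recorded. Follows NCI screening protocols.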

Mus musculus [14] = test: Toxicity in female BDF1 mouse allografted with mouse L1210 cells assessed as animal survival at 25 mg/kg, ip administered daily for 9 days as Klucel suspension starting 24 hrs after tumor inoculation measured on fifth day; format: organism-based; set-up: dose 25 mg/kg, route intraperitoneal; settings: in vivo; method in brief: as §4
Mus musculus [15] = test: Toxicity in female BDF1 mouse allografted with mouse L1210 cells assessed as animal survival at 12.5 mg/kg, ip administered daily for 9 days as Klucel suspension starting 24 hrs after tumor inoculation measured on fifth day; format: organism-based; set-up: dose 12.5 mg/kg, route intraperitoneal; settings: in vivo; method in brief: as §3
Mus musculus [16] = test: Toxicity in female BDF1 mouse allografted with mouse P388 cells assessed as animal survival at 25 mg/kg, ip administered daily for 9 days as Klucel suspension starting 24 hrs after tumor inoculation; format: organism-based; set-up: dose 25 mg/kg, route intraperitoneal; settings: in vivo
Method in brief: (§5)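 P-388 leukemia ascitic fluid inoculated ip. Compound given ip as a suspension in Klucel (hydroxypropylcellulose), once daily for nine doses beginning 24 h post-inoculation. Acute toxicity assessed as toxicity-day survivors per group. Survival was followed up to 30 days, with 30-day survival counted as "cure". Follows NCI screening protocols.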

Mus musculus [17] = test: Toxicity in female BDF1 mouse allografted with mouse P388 cells assessed as animal survival at 12.5 mg/kg, ip administered daily for 9 days as Klucel suspension starting 24 hrs after tumor inoculation; format: organism-based; set-up: dose 12.5 mg/kg, route intraperitoneal; settings: in vivo; method in brief: as §5
P388 [18] = test: Antitumor activity against mouse P388 cells allografted in female BDF1 mouse assessed as disease cures by measuring 30-days host survival at 25 mg/kg, ip administered daily for 9 days as Klucel suspension starting 24 hrs after tumor inoculation relative to control; format: functional; settings: route intraperitoneal
Method in brief: (§6)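 P388 leukemia given as an ascitic fluid cell inoculum, ip, to mice of the strain and sex in each line. Nine daily ip doses were given in a Klucel (hydroxypropylcellulose) suspension, starting 24 h after inoculation. Read-out is median survival time as %T/C, with >125 taken as significant; a "cure" means 30-day survival.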

P388 [19] = test: Antitumor activity against mouse P388 cells allografted in female BDF1 mouse assessed as disease cures by measuring 30-days host survival at 12.5 mg/kg, ip administered daily for 9 days as Klucel suspension starting 24 hrs after tumor inoculation relative to control; format: functional; settings: route intraperitoneal; method in brief: as §6
Mus musculus [20] = test: Toxicity in female CDF1 mouse allografted with mouse P388 cells assessed as animal survival at 200 mg/kg, ip administered daily for 9 days as Klucel suspension starting 24 hrs after tumor inoculation; format: organism-based; set-up: dose 200 mg/kg, route intraperitoneal; settings: in vivo; method in brief: as §5
Mus musculus [21] = test: Toxicity in female CDF1 mouse allografted with mouse P388 cells assessed as animal survival at 100 mg/kg, ip administered daily for 9 days as Klucel suspension starting 24 hrs after tumor inoculation; format: organism-based; set-up: dose 100 mg/kg, route intraperitoneal; settings: in vivo; method in brief: as §5
Mus musculus [22] = test: Toxicity in female CDF1 mouse allografted with mouse P388 cells assessed as animal survival at 50 mg/kg, ip administered daily for 9 days as Klucel suspension starting 24 hrs after tumor inoculation; format: organism-based; set-up: dose 50 mg/kg, route intraperitoneal; settings: in vivo; method in brief: as §5
P388 [23] = test: Antitumor activity against mouse P388 cells allografted in female CDF1 mouse assessed as change in body weight at 50 mg/kg, ip administered daily for 9 days as Klucel suspension starting 24 hrs after tumor inoculation; format: functional; settings: route intraperitoneal
Method in brief: (§7)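 Ascitic fluid carrying P388 cells was inoculated ip. Compound was given ip in nine daily doses, starting 24 h after inoculation, in Klucel (hydroxypropylcellulose) suspension or in saline with Tween-80. Body-weight difference (treated minus control) was recorded on day 5. Survival was scored as %T/C of median survival time, and 30-day survival counted as cure.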

P388 [24] = test: Antitumor activity against mouse P388 cells allografted in female CDF1 mouse assessed as change in body weight at 100 mg/kg, ip administered daily for 9 days as Klucel suspension starting 24 hrs after tumor inoculation; format: functional; settings: route intraperitoneal; method in brief: as §7
P388 [25] = test: Antitumor activity against mouse P388 cells allografted in female CDF1 mouse assessed as change in body weight at 200 mg/kg, ip administered daily for 9 days as Klucel suspension starting 24 hrs after tumor inoculation; format: functional; settings: route intraperitoneal; method in brief: as §7
P388 [26] = test: Antitumor activity against mouse P388 cells allografted in female BDF1 mouse assessed as change in body weight at 25 mg/kg, ip administered daily for 9 days as Klucel suspension starting 24 hrs after tumor inoculation; format: functional; settings: route intraperitoneal; method in brief: as §7
P388 [27] = test: Antitumor activity against mouse P388 cells allografted in female BDF1 mouse assessed as change in body weight at 12.5 mg/kg, ip administered daily for 9 days as Klucel suspension starting 24 hrs after tumor inoculation; format: functional; settings: route intraperitoneal; method in brief: as §7
P388 [28] = test: Antitumor activity against mouse P388 cells allografted in female CDF1 mouse assessed as disease cures by measuring 30-days host survival at 100 mg/kg, ip administered daily for 9 days as Klucel suspension starting 24 hrs after tumor inoculation relative to control; format: functional; settings: route intraperitoneal; method in brief: as §6
P388 [29] = test: Antitumor activity against mouse P388 cells allografted in female CDF1 mouse assessed as disease cures by measuring 30-days host survival at 50 mg/kg, ip administered daily for 9 days as Klucel suspension starting 24 hrs after tumor inoculation relative to control; format: functional; settings: route intraperitoneal; method in brief: as §6

## CC(=O)OCc1c(COC(C)=O)c(-c2ccc(Cl)cc2)n2c1CCC2
[1]
  EC50: > 2.8 µg/mL
L1210 [2]
  Activity: 0.7 g
L1210 [3]
  Activity: 0.6 g
L1210 [4]
  Activity: -1.8 g
L1210 [5]
  Activity: -3.8 g
L1210 [6]
  Activity: -3.8 g
L1210 [7]
  T/C: 64%
L1210 [8]
  T/C: 76%
L1210 [9]
  T/C: 117%
L1210 [10]
  T/C: 102%
L1210 [11]
  T/C: 95%
Mus musculus [12]
  Activity: Non-toxic
Mus musculus [13]
  Activity: Non-toxic
Mus musculus [14]
  Activity: Non-toxic
Mus musculus [15]
  Activity: Non-toxic
Mus musculus [16]
  Activity: Non-toxic
Mus musculus [17]
  Activity: Non-toxic
P388 [18]
  T/C: 123%
P388 [19]
  T/C: 119%
Mus musculus [20]
  Activity: Toxic
Mus musculus [21]
  Activity: Non-toxic
Mus musculus [22]
  Activity: Non-toxic
P388 [23]
  Activity: -1.9 g
P388 [24]
  Activity: -3.3 g
P388 [25]
  Activity: 0.5 g
P388 [26]
  Activity: -0.2 g
P388 [27]
  Activity: -0.6 g
P388 [28]
  T/C: 66%
P388 [29]
  T/C: 118%
